The results in this text go back to PubChem BioAssay AID588487 (The Scripps Research Institute Molecular Screening Center, 2011).

Molecules are shown by their SMILES. The source made the active and inactive calls.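 How the source made its calls: active means inhibition of at least 50% against any of four protein arginine deiminase enzymes; inactive means the rest.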

Holding throughout (experiment): PAD isozyme probe labeling blockade – biochemical, fluorescence, gel-based ABPP, HTS hits, orthogonal assay for PAD4 inhibitor project, late-stage follow-up (AID 588487)
The target of assay [1] is Protein-arginine deiminase type-3 (Homo sapiens) (UniProt Q9ULW8). The note with it: recombinant PAD1-4, gel-based ABPP, RFA probe fluorescence; PAD3; at 10 µM; stronger effect = higher value. The method, boiled down: (§1)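 Material: recombinant PAD1, PAD2, PAD3 or PAD4; Quantity: PAD enzyme 10 µM; Also added: RFA fluorescent probe at 1 µM; Dosing: one 10 µM dose per compound; Timing: 15 min compound pre-incubation plus 30 min probe step, 37 °C; Detection: in-gel fluorescence scan of probe-labeled PAD band after SDS-PAGE.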

Assay [2] concerns the target Protein-arginine deiminase type-2 (Homo sapiens) (UniProt Q9Y2J8). The note with it: recombinant PAD1-4, gel-based ABPP, RFA probe fluorescence; PAD2; at 10 µM; stronger effect = higher value. In outline:
as §1

The target in assay [3] is Protein-arginine deiminase type-1 (Homo sapiens) (UniProt Q9ULC6). Particulars: recombinant PAD1-4, gel-based ABPP, RFA probe fluorescence; PAD1; at 10 µM; stronger effect = higher value. The method, boiled down: as §1
Assay [4] addresses Protein-arginine deiminase type-4 (Homo sapiens) (UniProt Q9UM07). Particulars: recombinant PAD1-4, gel-based ABPP, RFA probe fluorescence; PAD4; at 10 µM; stronger effect = higher value. The method, boiled down: as §1

Chain of Protein-arginine deiminase type-4 (Homo sapiens) (Q9UM07 whole entry, looked up): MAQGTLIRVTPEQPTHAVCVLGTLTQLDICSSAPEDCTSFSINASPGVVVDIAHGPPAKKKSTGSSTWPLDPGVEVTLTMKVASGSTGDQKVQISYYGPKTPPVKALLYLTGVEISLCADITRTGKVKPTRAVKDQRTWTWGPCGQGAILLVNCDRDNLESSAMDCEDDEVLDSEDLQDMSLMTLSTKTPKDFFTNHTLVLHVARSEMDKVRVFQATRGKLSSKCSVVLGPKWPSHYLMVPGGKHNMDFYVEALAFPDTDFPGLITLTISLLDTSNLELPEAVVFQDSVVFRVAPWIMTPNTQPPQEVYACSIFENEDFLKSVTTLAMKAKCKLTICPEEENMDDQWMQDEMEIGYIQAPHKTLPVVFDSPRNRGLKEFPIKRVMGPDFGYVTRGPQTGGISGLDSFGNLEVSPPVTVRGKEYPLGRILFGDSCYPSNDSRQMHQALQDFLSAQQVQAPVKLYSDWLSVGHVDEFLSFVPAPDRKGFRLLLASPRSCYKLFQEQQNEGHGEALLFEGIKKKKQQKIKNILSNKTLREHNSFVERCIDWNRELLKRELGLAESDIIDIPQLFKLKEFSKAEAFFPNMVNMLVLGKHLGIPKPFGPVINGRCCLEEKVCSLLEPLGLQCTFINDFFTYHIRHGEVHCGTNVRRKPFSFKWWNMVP
Chain of Protein-arginine deiminase type-1 (Homo sapiens) (Q9ULC6 whole entry, looked up): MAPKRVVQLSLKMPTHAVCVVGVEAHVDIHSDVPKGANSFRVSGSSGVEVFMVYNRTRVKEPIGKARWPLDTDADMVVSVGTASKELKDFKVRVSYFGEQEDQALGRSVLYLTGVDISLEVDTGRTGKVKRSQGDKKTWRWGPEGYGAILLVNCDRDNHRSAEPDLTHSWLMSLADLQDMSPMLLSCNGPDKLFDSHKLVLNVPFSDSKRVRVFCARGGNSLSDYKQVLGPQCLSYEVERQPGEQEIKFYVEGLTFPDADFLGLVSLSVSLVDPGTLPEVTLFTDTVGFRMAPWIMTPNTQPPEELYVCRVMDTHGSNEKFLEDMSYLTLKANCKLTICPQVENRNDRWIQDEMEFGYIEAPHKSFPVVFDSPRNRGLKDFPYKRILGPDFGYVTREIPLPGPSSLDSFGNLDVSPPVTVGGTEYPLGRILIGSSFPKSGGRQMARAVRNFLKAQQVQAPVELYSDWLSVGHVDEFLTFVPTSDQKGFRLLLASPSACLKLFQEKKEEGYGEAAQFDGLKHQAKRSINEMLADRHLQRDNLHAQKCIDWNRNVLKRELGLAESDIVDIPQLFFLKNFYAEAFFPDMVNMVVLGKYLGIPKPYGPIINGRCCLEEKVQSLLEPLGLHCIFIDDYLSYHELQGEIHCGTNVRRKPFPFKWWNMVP
Chain of Protein-arginine deiminase type-2 (Homo sapiens) (Q9Y2J8 whole entry, looked up): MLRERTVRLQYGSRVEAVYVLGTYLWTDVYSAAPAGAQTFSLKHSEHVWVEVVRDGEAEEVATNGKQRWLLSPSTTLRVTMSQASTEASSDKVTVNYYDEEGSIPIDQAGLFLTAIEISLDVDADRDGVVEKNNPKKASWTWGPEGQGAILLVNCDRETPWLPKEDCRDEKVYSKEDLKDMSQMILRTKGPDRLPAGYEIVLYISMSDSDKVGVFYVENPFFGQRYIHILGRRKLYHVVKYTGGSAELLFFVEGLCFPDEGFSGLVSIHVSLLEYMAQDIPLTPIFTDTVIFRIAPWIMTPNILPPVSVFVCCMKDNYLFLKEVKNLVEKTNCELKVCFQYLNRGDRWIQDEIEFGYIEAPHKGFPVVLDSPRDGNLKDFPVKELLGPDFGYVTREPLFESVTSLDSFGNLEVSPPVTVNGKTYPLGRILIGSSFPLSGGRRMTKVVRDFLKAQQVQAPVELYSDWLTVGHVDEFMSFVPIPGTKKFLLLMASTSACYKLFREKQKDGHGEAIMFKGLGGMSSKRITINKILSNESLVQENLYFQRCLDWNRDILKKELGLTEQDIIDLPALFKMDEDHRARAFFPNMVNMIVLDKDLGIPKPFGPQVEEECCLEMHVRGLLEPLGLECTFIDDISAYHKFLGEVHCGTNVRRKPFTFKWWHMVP
Chain of Protein-arginine deiminase type-3 (Homo sapiens) (Q9ULW8 whole entry, looked up): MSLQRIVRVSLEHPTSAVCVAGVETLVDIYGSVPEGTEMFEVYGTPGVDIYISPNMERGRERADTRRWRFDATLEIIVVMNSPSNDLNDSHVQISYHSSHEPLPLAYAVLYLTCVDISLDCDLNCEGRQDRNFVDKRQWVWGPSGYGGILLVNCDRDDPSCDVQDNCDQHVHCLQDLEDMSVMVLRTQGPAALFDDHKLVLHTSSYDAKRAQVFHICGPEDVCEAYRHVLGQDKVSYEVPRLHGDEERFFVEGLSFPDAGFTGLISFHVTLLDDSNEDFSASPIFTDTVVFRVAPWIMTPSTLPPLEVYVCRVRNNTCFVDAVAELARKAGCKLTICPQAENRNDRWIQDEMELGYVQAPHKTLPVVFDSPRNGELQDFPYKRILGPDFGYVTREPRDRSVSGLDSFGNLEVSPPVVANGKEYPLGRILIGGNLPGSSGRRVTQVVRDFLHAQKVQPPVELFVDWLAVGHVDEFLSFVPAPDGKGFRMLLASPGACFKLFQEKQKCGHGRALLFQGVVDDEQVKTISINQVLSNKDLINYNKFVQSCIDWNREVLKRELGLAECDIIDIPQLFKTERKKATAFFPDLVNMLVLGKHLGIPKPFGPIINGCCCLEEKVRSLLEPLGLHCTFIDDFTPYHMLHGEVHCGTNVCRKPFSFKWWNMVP

On to `Cc1c(NC(=O)CSc2nccn2C)c(=O)n(-c2ccccc2)n1C`, for which the inhibition (as a rule, the change of the read-out against control, counted positive when it falls) is -7% (inactive) in assay [1], 35% (inactive) in assay [2], 46% (inactive) in assay [3] and 66% in assay [4].
Regarding `COc1cccc(NC(=O)C2c3cc(OC)c(OC)cc3C(=O)N(C)C2c2cccnc2)c1` (stereo not given), the inhibition is 26% (inactive) in assay [1], 22% (inactive) in assay [2], 15% (inactive) in assay [3] and 61% in assay [4].
The matching figures for `S=C(NCc1ccco1)Nc1cccc(Cl)c1`: 43% (inactive), 25% (inactive), 46% (inactive) and 1% (inactive).
The corresponding values for `CC(=O)Nc1c2c3c(cccc3n(C)c1=O)C(=O)c1ccccc1-2` are 32% (inactive), 37% (inactive), -5% (inactive) and 28% (inactive).
The corresponding values for `CCC(=O)Oc1ccc(C(=O)Nc2cccc(C(=O)NC(C)(C)C)c2)cc1` are 40% (inactive), 29% (inactive), 34% (inactive) and 4% (inactive).
